Legend:
LNCaP C4-2B [1] = assay: Inhibition of DNA synthesis in human C4-2B cells assessed as ratio of treated to untreated control at 0.3 uM after 48 hrs by [3H]thymidine incorporation assay; format: functional
Procedure, shortened: (§1)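 Single-concentration screen by [3H]-thymidine incorporation into DNA. Test compounds were used at 0.3 µM in C4–2B cells and at 3 µM in 320DM, MLS, A2780, H295R and VSMC cells. Estradiol 17β was used at 30 nM throughout. Values are experimental/control DNA-synthesis ratios, given as means ± SD of 8–16 incubates from 2–4 experiments.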

A2780 [2] = assay: Inhibition of DNA synthesis in human A2780 cells assessed as ratio of treated to untreated control at 3 uM after 48 hrs by [3H]thymidine incorporation assay; format: functional; procedure, shortened: as §1
[3] = Inhibition of DNA synthesis in human VSMC cells assessed as ratio of treated to untreated control at 3 uM after 48 hrs by [3H]thymidine incorporation assay
[4] = Inhibition of DNA synthesis in human H295R cells assessed as ratio of treated to untreated control at 3 uM after 48 hrs by [3H]thymidine incorporation assay; format: functional; procedure, shortened: as §1
[5] = Inhibition of DNA synthesis in human 320DM cells assessed as ratio of treated to untreated control at 3 uM after 48 hrs by [3H]thymidine incorporation assay; format: functional; procedure, shortened: as §1
[6] = Stimulation of DNA synthesis in human 320DM cells assessed as ratio of treated to untreated control at 300 nM after 48 hrs by [3H]thymidine incorporation assay; format: functional
Procedure, shortened: (§2)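 Estradiol-driven proliferation in MLS and 320DM cells, measured by [3H]-thymidine incorporation. Cells were exposed to estradiol at 30 or 300 nM, alone or with compound (0.3 µM) or ICI 182780 (1.1 µM). Values are E/C ratios versus untreated control, given as means ± SD of 8–16 incubates from 2–4 experiments.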

LNCaP C4-2B [7] = assay: Inhibition of DNA synthesis in human C4-2B cells assessed as ratio of treated to untreated control at 30 nM after 48 hrs by [3H]thymidine incorporation assay; format: functional; procedure, shortened: as §1
[8] = Inhibition of DNA synthesis in human H295R cells assessed as ratio of treated to untreated control at 30 nM after 48 hrs by [3H]thymidine incorporation assay; format: functional; procedure, shortened: as §1
[9] = Stimulation of DNA synthesis in human MLS cells assessed as ratio of treated to untreated control at 300 nM after 48 hrs by [3H]thymidine incorporation assay; format: functional; procedure, shortened: as §2
A2780 [10] = assay: Inhibition of DNA synthesis in human A2780 cells assessed as ratio of treated to untreated control at 30 nM after 48 hrs by [3H]thymidine incorporation assay; format: functional; procedure, shortened: as §1
[11] = Inhibition of DNA synthesis in human 320DM cells assessed as ratio of treated to untreated control at 30 nM after 48 hrs by [3H]thymidine incorporation assay; format: functional; procedure, shortened: as §1
[12] = Inhibition of DNA synthesis in human VSMC cells assessed as ratio of treated to untreated control at 30 nM after 48 hrs by [3H]thymidine incorporation assay; format: cell-based; details: 0.03 µM; procedure, shortened: as §1
[13] = Inhibition of DNA synthesis in human MLS cells assessed as ratio of treated to untreated control at 30 nM after 48 hrs by [3H]thymidine incorporation assay; format: functional; procedure, shortened: as §1
[14] = Inhibition of 30 nM estradiol induced stimulation of DNA synthesis in human MLS cells assessed as ratio of treated to untreated control at 1.1 uM after 48 hrs by [3H]thymidine incorporation assay; format: functional
Procedure, shortened: (§3)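 [3H]-thymidine incorporation into DNA in human MLS ovarian or 320DM colon cancer cells; antagonist tested at 1.1 µM alone or with estradiol at 30 nM or 300 nM. Reported as ratio of experimental to control (E/C) DNA synthesis, means ± SD of 8–16 incubates from 2–4 experiments; significance flagged at p < 0.05 and p < 0.01.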

[15] = Inhibition of 300 nM estradiol induced stimulation of DNA synthesis in human MLS cells assessed as ratio of treated to untreated control at 1.1 uM after 48 hrs by [3H]thymidine incorporation assay; format: functional; procedure, shortened: as §3
[16] = Inhibition of 300 nM estradiol induced stimulation of DNA synthesis in human 320DM cells assessed as ratio of treated to untreated control at 1.1 uM after 48 hrs by [3H]thymidine incorporation assay; format: functional; procedure, shortened: as §3
[17] = Inhibition of 30 nM estradiol induced stimulation of DNA synthesis in human 320DM cells assessed as ratio of treated to untreated control at 1.1 uM after 48 hrs by [3H]thymidine incorporation assay; format: functional; procedure, shortened: as §3
[18] = Inhibition of DNA synthesis in human 320DM cells assessed as ratio of treated to untreated control at 1.1 uM after 48 hrs by [3H]thymidine incorporation assay; format: functional; procedure, shortened: as §3
[19] = Inhibition of DNA synthesis in human MLS cells assessed as ratio of treated to untreated control at 1.1 uM after 48 hrs by [3H]thymidine incorporation assay; format: functional; procedure, shortened: as §3
[20] = Inhibition of DNA synthesis in human MLS cells assessed as ratio of treated to untreated control at 3 uM after 48 hrs by [3H]thymidine incorporation assay; format: functional; procedure, shortened: as §1

`CC(C)(C)OC(=O)NCCCCCCNC(=O)CCCc1oc2cc(O)cc(O)c2c(=O)c1-c1ccc(O)cc1` gave a Ratio (LNCaP C4-2B [1]) of 0.75, a Ratio (A2780 [2]) of 1.12 and a Ratio [3] of 0.78. The Ratio [4] was 0.6 and the Ratio [5] was 0.2.

With `C[C@]12CC[C@@H]3c4ccc(O)cc4CC[C@H]3[C@@H]1CC[C@@H]2O` [ESTRADIOL] the Ratio [6] was 1.87, the Ratio (LNCaP C4-2B [7]) was 2.1 and the Ratio [8] was 2.1. It also gave a Ratio [9] of 1.7, a Ratio (A2780 [10]) of 1.42 and a Ratio [11] of 2.06. The Ratio [12] was 0.55 and the Ratio [13] was 2.35.

`C[C@]12CC[C@@H]3c4ccc(O)cc4C[C@@H](CCCCCCCCC[S+]([O-])CCCC(F)(F)C(F)(F)F)[C@H]3[C@@H]1CC[C@@H]2O` (stereo not given in full) [FULVESTRANT] gave a Ratio [14] of 0.53, a Ratio [15] of 0.95 and a Ratio [16] of 0.92. The Ratio [17] was 0.63, the Ratio [18] was 0.63 and the Ratio [19] was 0.52.

For `COc1ccc(-c2c(CCCC(=O)NCCCCCCNC(=O)OC(C)(C)C)oc3cc(O)cc(O)c3c2=O)cc1`, the Ratio (LNCaP C4-2B [1]) was 0.41, the Ratio (A2780 [2]) was 0.64 and the Ratio [3] was 0.74. The Ratio [20] was 0.05, the Ratio [4] was 0.55 and the Ratio [5] was 0.22.

Source: ChEMBL document CHEMBL1138318, “Synthesis and evaluation of the antiproliferative activities of derivatives of carboxyalkyl isoflavones linked to N-t-Boc-hexylenediamine” (J Med Chem, 2007)
